CHT inh = inhibitors of human choline transporter CHT. CHT-expressing cells, membrane potential dye, choline response; hits give low values. hit rate 0.86% among 310,000. High affinity choline transporter 1 (Homo sapiens), Q9GZV3. B-score at 10 µM;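 active = B-score over 3 SD under the library average, and starting fluorescence ratio not unusually high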;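 also: choline stimulus applied at its EC90 after an EC20 pre-addition; B-score computed on integrated fluorescence ratio after choline addition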
Rad51 HR inh = human RAD51 strand exchange inhibitors, primary screen, biochemical, fluorescence; DNA repair protein RAD51 homolog 1 (Homo sapiens), Q06609; hRad51 DNA strand exchange, fluorescence dequenching; inhibition, % at 10 µM; hit rate 0.085% among 200,000;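 active = inhibition above 40% at the single screening dose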;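 also: 0% = DMSO control wells and 100% = blanks with heterologous ssDNA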
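Read-out basis: percent inhibition relative to plate controls and blanks / Assay system: human Rad51 nucleoprotein filaments preassembled on unlabelled ssDNA / Timing: filaments 15 min 37 °C, then compound 30 min / Control set: per-plate controls and blanks / Technique: fluorescence dequenching at 485/520 nm / Compound: 10 µM final, single point / Also added: Fluorescein- and BHQ1-tagged 47-mer duplex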
CHT PAM = CHT positive allosteric modulators, primary screen, cell-based, membrane potential dye, choline EC20 | High affinity choline transporter 1 (Homo sapiens), Q9GZV3 | CHT-expressing cells; hits give high values; LV-AA mutant CHT in HEK293 cells | B-score at 10 µM | hit rate 0.49% among 310,000;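 active = initial fluorescence not abnormally high and integrated response B-score, plate-corrected, over 3 SD above library mean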
Cl transport mod = KCC2 cotransporter modulators, thallium flux, primary screen, cell-based, HEK293 KCC2, FluoZin-2 fluorescence, MLSMR | hit rate 2.2% among 190,000 | KCC2 cells, thallium flux FluoZin-2 fluorescence | B-score of Tl+ flux slope (higher = more flux/activation; lower = inhibition) at 10 µM | AID 1456, 2008;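 active = thallium flux slope and its plate-corrected score both differing from the plate sample mean at a set confidence after two filtering rounds, in either direction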;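 also: slope of fluorescence scaled to starting intensity during 10 to 20 s after thallium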
Target sequence (Q9H2X9 whole entry, looked up): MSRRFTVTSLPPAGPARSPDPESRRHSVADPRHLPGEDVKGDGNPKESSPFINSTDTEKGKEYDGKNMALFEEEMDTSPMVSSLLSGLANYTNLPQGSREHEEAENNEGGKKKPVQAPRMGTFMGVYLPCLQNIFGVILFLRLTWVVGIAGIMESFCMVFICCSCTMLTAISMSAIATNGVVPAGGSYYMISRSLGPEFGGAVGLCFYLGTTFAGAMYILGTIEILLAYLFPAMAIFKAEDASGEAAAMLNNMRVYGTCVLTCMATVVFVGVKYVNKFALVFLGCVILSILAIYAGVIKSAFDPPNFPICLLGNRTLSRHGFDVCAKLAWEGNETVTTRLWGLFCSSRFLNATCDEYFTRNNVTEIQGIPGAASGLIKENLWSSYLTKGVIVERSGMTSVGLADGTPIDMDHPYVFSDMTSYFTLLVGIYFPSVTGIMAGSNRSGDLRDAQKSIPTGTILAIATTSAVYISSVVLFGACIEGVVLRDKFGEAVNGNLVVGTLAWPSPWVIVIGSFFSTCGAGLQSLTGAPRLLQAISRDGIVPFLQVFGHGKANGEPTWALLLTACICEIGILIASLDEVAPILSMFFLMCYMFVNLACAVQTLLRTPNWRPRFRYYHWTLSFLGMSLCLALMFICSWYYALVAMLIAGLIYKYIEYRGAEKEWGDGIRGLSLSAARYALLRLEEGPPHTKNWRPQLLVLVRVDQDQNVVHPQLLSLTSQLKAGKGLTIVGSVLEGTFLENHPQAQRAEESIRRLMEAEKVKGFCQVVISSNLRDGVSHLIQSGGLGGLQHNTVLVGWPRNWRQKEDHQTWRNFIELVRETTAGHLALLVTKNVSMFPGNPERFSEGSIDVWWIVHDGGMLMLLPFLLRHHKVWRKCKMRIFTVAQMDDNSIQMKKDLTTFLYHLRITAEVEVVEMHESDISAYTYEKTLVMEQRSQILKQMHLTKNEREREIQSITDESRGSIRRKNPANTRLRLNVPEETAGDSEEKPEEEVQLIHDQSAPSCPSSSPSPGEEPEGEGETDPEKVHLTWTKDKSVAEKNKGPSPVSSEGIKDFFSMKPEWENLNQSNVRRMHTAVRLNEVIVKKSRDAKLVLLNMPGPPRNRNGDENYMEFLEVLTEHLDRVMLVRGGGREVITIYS
KCC2 sec1 = KCC2 modulators in sodium-free buffer, confirmation, cell-based, HEK293 KCC2, thallium flux, secondary assay | shares compounds with Cl transport mod | FluoZin2 fluorescence; hits give high values | normalised thallium flux (F/F0 slope) at 10 µM | hit rate 15% among 3,700;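 active = thallium flux slope above the same plate's solvent-only control mean plus 3 SD; inconclusive = the two replicate wells disagree; inactive = no significant difference from solvent-only control wells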
KCC2 bumet counter = thallium flux persisting under bumetanide in KCC2 cells, confirmation, counter-screen for KCC2 modulator project, cell-based, HEK293 KCC2, FluoZin2, secondary assay 3 | AID 1714, 2009 | hit rate 49% among 3,700 | HEK293-KCC2 + bumetanide/ouabain; hits give high values | normalized thallium flux at 10 µM | shares compounds with Cl transport mod;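 active = thallium entry rate above the same plate's blocked-transporter control wells by more than 3 SD; inconclusive = the two repeat wells disagree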;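 also: raw slope of fluorescence over initial fluorescence between 10 and 20 s after thallium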
KCC2 sec2 = KCC2 modulators without ouabain present, confirmation, cell-based, HEK293 KCC2, thallium flux, FluoZin2, secondary assay 2; shares compounds with Cl transport mod; thallium flux FluoZin2 fluorescence; actives lie on both sides; F/F0 rise rate, 10–20 s post-thallium; normalized thallium flux at 10 µM; hit rate 23% among 3,700; AID 1715, 2009;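 active = thallium flux slope more than 3 SD above or below the plate's solvent-only control mean, mostly below; inconclusive = the two repeat wells disagreed; inactive = no significant shift from solvent-only controls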;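 also: raw slope with 0.1% DMSO as baseline and bumetanide as block control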
HEK293 Tl flux = thallium flux modulation in parental HEK cells, confirmation, counter-screen for KCC2 modulator project, cell-based, counterscreen 1; thallium flux rate (normalised fluorescence) at 10 µM; shares compounds with Cl transport mod; hit rate 46% among 3,700; HEK293 parental cells, thallium flux FluoZin2, ouabain; baseline-ratio fluorescence slope, 10–20 s after thallium;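 active = thallium flux rate significantly above the same plate's solvent-only control wells, beyond their mean plus 3 SD; inconclusive = the two replicate wells gave conflicting results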
KCC2 ouabain = KCC2 inhibitors and activators, ouabain retest, confirmation, HEK-KCC2 cells | shares compounds with Cl transport mod | HEK293-KCC2, thallium flux FluoZin2 fluorescence; bidirectional: low = inhibitor, high = activator | raw Tl+ flux slope (below DMSO = inhibition, above = activation) at 10 µM | hit rate 48% among 3,700;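 active = thallium flux slope beyond 3 SD from same-plate DMSO control mean in most replicates, usually higher, sometimes lower; inconclusive = repeat tests gave conflicting results; inactive = no significant difference from controls in most replicates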;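 also: slope of initial-normalized fluorescence between seconds 10 and 20 after thallium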
HEK293 Tl flux2 = native HEK Tl+ uptake effects, second counter-screen – HEK cells, counterscreen 2, counter-screen for KCC2 modulator project, confirmation | thallium flux slope at 10 µM | HEK293 parental, thallium flux FluoZin-2 fluorescence slope | AID 1718, 2009 | shares compounds with Cl transport mod | hit rate 33% among 3,700;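 active = thallium flux slope above the same plate's solvent-control mean plus 3 SD in both duplicate wells; inconclusive = duplicate wells that disagreed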;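 also: run without ouabain in cells lacking the KCC2 cotransporter; slope of fluorescence scaled to its starting value between 10 and 20 s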
* = called active by the depositor; i = inactive; u = inconclusive; x = no result given. An excerpt weighted towards active compounds, which were near 2.6% of everything screened.

SMILES | CHT inh | Rad51 HR inh | CHT PAM | Cl transport mod | KCC2 sec1 | KCC2 bumet counter | KCC2 sec2 | HEK293 Tl flux | KCC2 ouabain | HEK293 Tl flux2
CC(=O)c1cccc(NC(=S)NC(=O)c2ccccc2Br)c1 | i | 5.1 | i | 7.02* | 0.014* | 0.0764* | 0.0375 | 0.0173* | u | 0.0134*
CC(=O)c1c(C)nc(-c2ccc(Cl)cc2)nc1N | i | 1.2 | i | 1.59 | x | x | x | x | x | x
CC(=O)Nc1nc2cc3c(cc2s1)OCCO3 | i | x | i | x | x | x | x | x | x | x
CN(C)C(=O)c1ccc(NC(=O)CN2C(=O)NC3(CCCc4ccccc43)C2=O)cc1 (stereo not drawn) | i | x | i | x | x | x | x | x | x | x
O=C(c1ccc(COc2ccc(Cl)cc2)o1)N1N=C(C(F)F)CC1(O)C(F)F (stereo not drawn) | i | 7.2 | i | -2.04 | x | x | x | x | x | x
COc1ccc(C(=O)NC(=S)N2CCN(c3ccc([N+](=O)[O-])cc3)CC2)cc1 | i | 3.2 | i | 4.11* | 0.00632 | 0.0124* | 0.0316 | 0.0096* | 0.0288* | 0.0113*
O=S(=O)(NCCc1ccccc1F)c1cccc(S(=O)(=O)N2CCOCC2)c1 | i | 0.8 | i | x | 0.00607 | 0.00536 | 0.0262* | 0.00721 | u | 0.0104
CNC(=O)c1ccc(-c2nc(-c3ccccc3)cs2)cc1 | i | 1.8 | i | -0.68 | x | x | x | x | x | x
COC(=O)c1cc(C(=O)Nc2nnc(C3CC3)s2)cc([N+](=O)[O-])c1 | i | 15.7 | i | -1.65 | x | x | x | x | x | x
CCOC(=O)Cc1csc(NC(=O)Cc2ccc([N+](=O)[O-])cc2)n1 | i | 12.8 | i | 0.473 | x | x | x | x | x | x
Cn1c(SCc2c(Cl)cccc2Cl)nnc1-c1cccs1 | i | -0.1 | i | -4.64* | 0.00758 | 0.00392 | 0.0273 | u | u | 0.00932
NC(=S)NCc1cccnc1 | i | 21.8 | i | 4.76* | 0.0103 | 0.00647 | 0.0358 | 0.00749 | 0.023 | 0.0111
O=C(Nc1ccc2nc3n(c(=O)c2c1)CCCC3)c1cccc([N+](=O)[O-])c1 | i | 5.2 | i | -0.364 | x | x | x | x | x | x
O=C(Nc1ccc2nc3n(c(=O)c2c1)CCCC3)c1cc([N+](=O)[O-])ccc1F | i | 3.0 | i | -3.05* | 0.00975 | 0.00634 | 0.035 | u | 0.018 | 0.0102
CC(C)c1ccc(CNC(=O)C(=O)Nc2nccs2)cc1 | i | 10.6 | i | 12.4* | u | 0.0191* | 0.0348 | 0.0188* | u | 0.0157*
CC1CC(=O)c2cnc(Nc3ccccc3)nc2C1 (stereo not drawn) | i | 5.0 | i | -0.947 | x | x | x | x | x | x
O=c1oc2ccccc2c(N2CCCC2)c1CN1CCCC1 | i | -0.1 | i | 0.574 | x | x | x | x | x | x
S=c1[nH]nc(-c2ccc3ccccc3n2)n1-c1ccc2ncccc2c1 | i | -8.8 | i | 0.059 | x | x | x | x | x | x
C=CCSc1nnc(NC(=O)c2nc(SCC)ncc2Cl)s1 | i | -7.1 | i | x | x | x | x | x | x | x
Cc1cccc(C)c1NC(=O)CSc1nnc(Cn2nnc(-c3ccccc3)n2)n1-c1ccccc1 | i | 0.2 | i | -5.31* | 0.00777 | 0.00568 | 0.032 | 0.00722 | 0.0223 | 0.0104
FC(F)Oc1ccc(NC(=S)NCc2cccnc2)cc1 | i | -26.4 | i | 0.172 | x | x | x | x | x | x
CN1CCN(c2nc3c(c(=O)n(C)c(=O)n3C)n2Cc2ccccc2)CC1 | i | x | i | x | x | x | x | x | x | x
O=C(CCNC(=O)c1ccccc1Cl)Nc1nc(-c2ccc(F)cc2)cs1 | i | 8.7 | i | -4.16* | 0.00622 | 0.00609 | 0.0323 | 0.00827 | 0.014* | 0.0108
O=C1CC(N(O)C2CC(=O)N(Cc3ccccc3)C2=O)C(=O)N1Cc1ccccc1 (stereo not drawn) | i | -7.4 | i | x | 0.00511 | 0.00485 | 0.0257* | 0.00729 | u | 0.0109
CCNC(=S)NN=C1c2ccccc2-c2ccccc21 | i | -4.4 | i | 33.8* | 0.0178* | 0.0506* | 0.0333 | 0.0672* | 0.0469* | 0.0163*
SMILES | CHT inh | Rad51 HR inh | CHT PAM | Cl transport mod | KCC2 sec1 | KCC2 bumet counter | KCC2 sec2 | HEK293 Tl flux | KCC2 ouabain | HEK293 Tl flux2
C/C(=N\NC(=O)c1ccc(Cl)cc1)c1cccs1 | x | -3.2 | x | 25.2* | 0.00596 | 0.0396* | 0.0496* | 0.0337* | 0.0406* | 0.029*
COC(=O)c1sccc1NC(=O)CC1NCCNC1=O (stereo not drawn) | i | x | i | 0.0198 | x | x | x | x | x | x
Cc1ccc(C(=O)NC(=S)NCC2CCCO2)cc1Br (stereo not drawn) | i | x | i | 12* | 0.01 | 0.0225* | 0.0343 | 0.0279* | 0.0275* | 0.0121
CCCCNC(=O)CCC(=O)Nc1ccc2nc(N3CCOCC3)cc(C)c2c1 | i | -2.4 | i | 0.0068 | x | x | x | x | x | x
OCCC1CN(Cc2ccc3cccc(F)c3n2)CCN1Cc1ccccc1 (stereo not drawn) | i | x | i | x | x | x | x | x | x | x
Fc1cc(F)c2nc(Nc3nc4cc5c(cc4s3)OCO5)sc2c1 | i | 10.6 | i | 8.46* | 0.00792 | 0.0169* | 0.0356 | 0.0131* | 0.0256* | 0.0163*
O=C(CSc1ncc(-c2ccccc2)n1-c1ccccc1)NCc1ccco1 | i | -1.6 | i | -2.36 | x | x | x | x | x | x
O=C(Nc1ccc(Br)cc1F)c1sccc1-n1cccc1 | i | -1.6 | i | -1.17 | 0.0078 | 0.00478 | 0.0328 | 0.00819 | 0.0197 | 0.0114
COc1ccccc1-c1nnc2sc(COc3ccccc3)nn12 | i | -6.8 | i | -3.39 | 0.00489 | u | 0.024* | 0.00636* | 0.0148* | u
